Measured values from different studies.
Compare with care: the assays were run in different laboratories.
Target: Serine/threonine-protein kinase D2 (PRKD2, Homo sapiens, UniProt Q9BZL6)
Residues used in one study (Q9BZL6 1-878): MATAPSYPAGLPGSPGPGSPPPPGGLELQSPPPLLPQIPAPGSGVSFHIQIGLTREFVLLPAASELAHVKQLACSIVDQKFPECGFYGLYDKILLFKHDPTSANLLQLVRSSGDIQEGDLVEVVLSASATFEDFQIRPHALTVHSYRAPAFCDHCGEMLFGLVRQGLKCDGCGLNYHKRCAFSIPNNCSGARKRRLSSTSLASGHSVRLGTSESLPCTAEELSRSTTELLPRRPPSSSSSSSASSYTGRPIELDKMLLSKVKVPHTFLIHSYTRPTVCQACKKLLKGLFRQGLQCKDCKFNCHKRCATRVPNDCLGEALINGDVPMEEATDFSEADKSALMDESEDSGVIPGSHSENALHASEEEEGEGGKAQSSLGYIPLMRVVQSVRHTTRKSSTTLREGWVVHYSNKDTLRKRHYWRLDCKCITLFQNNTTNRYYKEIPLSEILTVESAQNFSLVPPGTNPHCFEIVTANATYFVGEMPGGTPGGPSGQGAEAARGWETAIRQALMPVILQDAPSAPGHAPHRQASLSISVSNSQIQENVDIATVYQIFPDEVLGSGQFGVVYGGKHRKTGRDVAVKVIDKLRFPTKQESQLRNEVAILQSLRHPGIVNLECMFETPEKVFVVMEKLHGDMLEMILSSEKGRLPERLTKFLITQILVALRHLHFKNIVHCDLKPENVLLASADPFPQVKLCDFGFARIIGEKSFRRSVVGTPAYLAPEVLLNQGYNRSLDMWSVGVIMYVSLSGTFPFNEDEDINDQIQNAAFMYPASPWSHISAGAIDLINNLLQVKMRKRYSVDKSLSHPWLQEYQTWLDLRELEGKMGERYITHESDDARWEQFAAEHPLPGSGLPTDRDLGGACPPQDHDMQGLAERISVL

CCCCC(=O)Nc1ccc(-c2ccc3ncn(CCC)c(=O)c3c2)cn1 — remaining binding (binding; competition with immobilised ligand; 0.5 µM): 88%
C[C@H]1CC[C@H](n2c3cnccc3c3cnc(Nc4ccc5c(n4)CCN(C(=O)CO)C5)nc32)CC1 — remaining signal (cell-free assay; 1 µM): 100%
C1=C/COCc2cc(ccc2OCCN2CCCC2)Nc2nccc(n2)-c2cccc(c2)COC/1 — remaining binding (binding; 0.1 µM): 100%
CO[C@@H]1[C@H](N(C)C(=O)c2ccccc2)C[C@H]2O[C@]1(C)n1c3ccccc3c3c4c(c5c6ccccc6n2c5c31)C(=O)NC4 — inhibition (enzyme activity; inhibitor; 1 µM): 18%
Cc1cc(O)c(-c2ccc([C@@H](C)CN(C)C)cc2)c2c1[nH]c(=O)c1sccc12 — inhibition (enzyme activity; inhibitor; 0.1 µM): -4.52%
COc1ccc2oc(-c3ccc4nc(N)oc4c3)c/c(=N\c3ccccc3NC(=O)CCN)c2c1 — remaining binding (binding; 1 µM): 94%
C#Cc1cc(-c2cc(Nc3nc(N[C@@H](C)c4ccc(F)cn4)ncc3Cl)n[nH]2)ccc1C=O — inhibition (enzyme activity; inhibitor; 0.2 µM): 5.36%
C=CC(=O)N1CCC([C@@H]2CCNc3c(C(N)=O)c(-c4ccc(Oc5ccccc5)cc4)nn32)CC1 — inhibition (enzyme activity; inhibitor; 1 µM): 3%
Cc1ccc(NC(=O)c2ccnc(C(F)(F)F)c2)cc1-c1cc(OCCO)nc(N2CCOCC2)c1 — remaining binding (binding; 1 µM): 88%
